Activity calls are given as the source filed them. The calls are words filed in the database; no cut-off is given here.
What was measured:
MGC-803 = experiment: Cytotoxicity against human MGC803 cells after 48 hrs by MTT assay; assay type: functional, cell-based; details: MGC-803, 48 h
In short: (§1)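 Cells grown in medium with 10% heat-inactivated FBS, 5% CO2, 37 °C. Compounds given in medium with 1% DMSO at 1.25–20 graded concentrations; 1% DMSO medium served as control. MTT (5 mg/mL) added, formazan dissolved in DMSO, absorbance read at 570/630 nm. Survival expressed relative to negative control. IC50 by Bliss method (n=5), at least three independent experiments, mean ± SD.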

NCI-H460 = experiment: Cytotoxicity against human NCI-H460 cells after 48 hrs by MTT assay; assay type: functional, cell-based; details: NCI-H460, 48 h; in short: as §1
HepG2 [1] = experiment: Cytotoxicity against human HepG2 cells after 48 hrs by MTT assay; assay type: functional, cell-based; details: HepG2, 48 h; in short: as §1
HeLa = experiment: Cytotoxicity against human HeLa cells after 48 hrs by MTT assay; assay type: functional, cell-based; in short: as §1
[2] = Cytotoxicity against human SMMC-7404 cells after 48 hrs by MTT assay; assay type: functional, cell-based; details: SMMC-7404, 48 h; in short: as §1
HUVEC = experiment: Cytotoxicity against human HUVEC cells after 48 hrs by MTT assay; assay type: cell-based; in short: as §1
HepG2 [3] = experiment: Induction of apoptosis in human HepG2 cells assessed as early apoptotic cells at 10 uM after 12 hrs by flow cytometry (reference value: 2.1 %); assay type: functional
In short: (§2)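 HepG2 cells treated 12 h at 10 or 20 µM, with untreated control. Stained with annexin V-FITC plus PI for 30 min at 25 °C in the dark. Quadrant percentages read by flow cytometry.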

HepG2 [4] = experiment: Induction of apoptosis in human HepG2 cells assessed as change in membrane integrity using acridine orange/ethidium bromide staining at 20 uM after 12 to 24 hrs by fluorescence microscopy; assay type: functional, cell-based
In short: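 HepG2 cells on coverslips treated with 20 µM in medium with 10% FBS for 12 or 24 h, with untreated 24 h control. Stained with AO/EB and examined by fluorescence microscopy: green = live, green-yellow = early apoptotic, orange = late apoptotic or necrotic.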

HepG2 [5] = experiment: Induction of apoptosis in human HepG2 cells assessed as condensation of nucleus using hoechst staining at 20 uM after 12 to 24 hrs by fluorescence microscopy; assay type: functional, cell-based
In short: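 HepG2 cells on coverslips treated at 20 µM for 12 or 24 h, with untreated 24 h control. Fixed in 4% paraformaldehyde for 10 min, then stained with Hoechst 33258 for 5 min. Nuclei viewed by fluorescence microscopy at 350 nm excitation and 460 nm emission.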

HepG2 [6] = experiment: Induction of apoptosis in human HepG2 cells assessed as change in morphology at 20 uM after 12 to 24 hrs using JC-1 staining by fluorescence microscopy; assay type: functional, cell-based
In short: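 HepG2 cells treated at 20 µM for 12 or 24 h, with untreated 24 h control. Incubated with JC-1 (5 µg/ml) at 37 °C for 20 min, rinsed in PBS. Green (515–545 nm) and red (570–600 nm) emission imaged by fluorescence microscopy; depolarization taken as a rise in green/red ratio.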

HepG2 [7] = experiment: Induction of apoptosis in human HepG2 cells assessed as late apoptotic cells at 10 uM after 12 hrs by flow cytometry (reference value: 6.9 %); assay type: functional; in short: as §2
HepG2 [8] = experiment: Induction of apoptosis in human HepG2 cells assessed as necrotic cells at 10 uM after 12 hrs by flow cytometry (reference value: 2.3 %); assay type: functional; in short: as §2
HepG2 [9] = experiment: Induction of apoptosis in human HepG2 cells after 12 hrs by flow cytometry; assay type: functional, cell-based; in short: as §2
HepG2 [10] = experiment: Induction of apoptosis in human HepG2 cells assessed as early apoptotic cells at 20 uM after 12 hrs by flow cytometry (reference value: 2.1 %); assay type: functional; in short: as §2
HepG2 [11] = experiment: Induction of apoptosis in human HepG2 cells assessed as late apoptotic cells at 20 uM after 12 hrs by flow cytometry (reference value: 6.9 %); assay type: functional; in short: as §2
HepG2 [12] = experiment: Induction of apoptosis in human HepG2 cells assessed as necrotic cells at 20 uM after 12 hrs by flow cytometry (reference value: 2.3 %); assay type: functional; in short: as §2
HepG2 [13] = experiment: Cell cycle arrest in human HepG2 cells assessed as accumulation at G1 phase at 20 uM after 12 hrs using propidium iodide staining by flow cytometry (reference value: 41.51 %); assay type: functional
HepG2 [14] = experiment: Cell cycle arrest in human HepG2 cells assessed as accumulation at G2 phase at 20 uM after 12 hrs using propidium iodide staining by flow cytometry (reference value: 6.20 %); assay type: functional
HepG2 [15] = experiment: Cell cycle arrest in human HepG2 cells assessed as accumulation at S phase at 20 uM after 12 hrs using propidium iodide staining by flow cytometry (reference value: 52.28 %); assay type: functional
HepG2 [16] = experiment: Cell cycle arrest in human HepG2 cells assessed as accumulation at G1 phase at 20 uM after 24 hrs using propidium iodide staining by flow cytometry (reference value: 41.51 %); assay type: functional
HepG2 [17] = experiment: Cell cycle arrest in human HepG2 cells assessed as accumulation at G2 phase at 20 uM after 24 hrs using propidium iodide staining by flow cytometry (reference value: 6.20 %); assay type: functional
HepG2 [18] = experiment: Cell cycle arrest in human HepG2 cells assessed as accumulation at S phase at 20 uM after 24 hrs using propidium iodide staining by flow cytometry (reference value: 52.28 %); assay type: functional
HepG2 [19] = experiment: Induction of apoptosis in human HepG2 cells assessed as generation of intracellular ROS at 20 uM after 12 to 24 hrs by fluorescence microscopy; assay type: functional, cell-based
In short: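 HepG2 cells treated at 20 µM for 12 or 24 h, with untreated 24 h control. Loaded with 20 µM DCFH-DA in cell-free medium at 37 °C for 30 min in the dark, then washed in PBS. DCF fluorescence imaged by fluorescence microscopy at 485 nm excitation and 538 nm emission.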

HepG2 [20] = experiment: Induction of apoptosis in human HepG2 cells assessed as caspase-3 expression at 20 uM by qRT-PCR analysis; assay type: functional, cell-based; details: TDE = time-dependent effect
In short: (§3)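 Total RNA extracted from HepG2 cells […]. Transcripts quantified by real-time RT-PCR, with Ct values normalized to actin by the ΔCt method. Run in triplicate per group.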

HepG2 [21] = experiment: Induction of apoptosis in human HepG2 cells assessed as caspase-8 expression at 20 uM by qRT-PCR analysis; assay type: functional, cell-based; details: TDE = time-dependent effect; in short: as §3
HepG2 [22] = experiment: Induction of apoptosis in human HepG2 cells assessed as increase in Bax level after 24 hrs by Western blot analysis; assay type: functional, cell-based
In short: (§4)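 HepG2 cells grown to 80–90% confluence, then kept 12 h in 0.1% FCS RPMI 1640. Exposed 24 h at 5, 10 or 20 µM. Cell extracts run on SDS-polyacrylamide gels, transferred to nitrocellulose and probed with primary antibodies against cytochrome c, Bax, Bcl-2, caspase-9, caspase-3 and cleaved PARP.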

HepG2 [23] = experiment: Induction of apoptosis in human HepG2 cells assessed as decrease in Bcl-2 level after 24 hrs by Western blot analysis; assay type: functional, cell-based; in short: as §4
HepG2 [24] = experiment: Induction of apoptosis in human HepG2 cells assessed as accumulation of cytochrome c in cytosol at 5 to 20 uM after 24 hrs by Western blot analysis; assay type: functional, cell-based; in short: as §4
HepG2 [25] = experiment: Induction of apoptosis in human HepG2 cells assessed as increase in caspase-9 level at 5 to 20 uM after 24 hrs by Western blot analysis; assay type: functional, cell-based; in short: as §4
HepG2 [26] = experiment: Induction of apoptosis in human HepG2 cells assessed as increase in caspase-3 level at 5 to 20 uM after 24 hrs by Western blot analysis; assay type: functional, cell-based; in short: as §4

Structure (SMILES): C[C@H]1[C@H](C)CC[C@]2(C(=O)Nc3cccc(F)c3)CC[C@]3(C)C(=CC(=O)[C@@H]4[C@@]5(C)C[C@@H](O)[C@H](O)[C@@](C)(CO)[C@@H]5CC[C@]43C)[C@H]12
- IC50 (MGC-803): 14.3 µM
- IC50 (NCI-H460): 23.6 µM
- IC50 (HepG2 [1]): 5.97 µM
- IC50 (HeLa): 28.2 µM
- IC50 [2]: 14.1 µM
- IC50 (HUVEC): > 100 µM
- Activity (HepG2 [3]): 7.2%
- Activity (HepG2 [4]): Active
- Activity (HepG2 [5]): Active
- Activity (HepG2 [6]): Active
- Activity (HepG2 [7]): 6.6%
- Activity (HepG2 [8]): 2.2%
- Activity (HepG2 [9]): Dose-dependent effect
- Activity (HepG2 [10]): 25%
- Activity (HepG2 [11]): 9%
- Activity (HepG2 [12]): 2.6%
- Activity (HepG2 [13]): 55.29%
- Activity (HepG2 [14]): 6.09%
- Activity (HepG2 [15]): 38.62%
- Activity (HepG2 [16]): 65.58%
- Activity (HepG2 [17]): 5.56%
- Activity (HepG2 [18]): 28.86%
- Activity (HepG2 [19]): Active
- Activity (HepG2 [20]): tde
- Activity (HepG2 [21]): tde
- Activity (HepG2 [22]): Dose-dependent effect
- Activity (HepG2 [23]): Dose-dependent effect
- Activity (HepG2 [24]): Active
- Activity (HepG2 [25]): Active
- Activity (HepG2 [26]): Active

Source: ChEMBL document CHEMBL3352325, “Synthesis and biological evaluation of novel aniline-derived asiatic acid derivatives as potential anticancer agents” (Eur J Med Chem, 2014)
